Results taken from ChEMBL document CHEMBL3808334, “Synthesis and in vitro evaluation of novel triazine analogues as anticancer agents and their interaction studies with bovine serum albumin” (Eur J Med Chem, 2016).

Assays:
Type in all cases: functional
[1] = system: ACHN; assay: Growth inhibition of human ACHN cells assessed as cell growth at 10^-6 M incubated for 48 hrs by sulforhodamine B assay; details: read-out: Activity
How it was run: (§1)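 Five-dose assay: five concentrations from 10-fold or ½-log serial dilutions. Cells are plated at 5,000–40,000 per well according to doubling time, grown 24 h, then exposed 48 h at 37 °C, 5% CO₂. Fixed with cold 50% TCA (final addition) for 60 min at 4 °C and stained with 0.4% SRB in 1% acetic acid. Bound dye is solubilized in 10 mM Tris base and read at 515 nm. GI₅₀ is where [(Ti−Tz)/(C−Tz)]×100 = 50, with a time-zero plate as Tz.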

[2] = Growth inhibition of human Hs 578T cells assessed as cell growth at 10^-6 M incubated for 48 hrs by sulforhodamine B assay; details: read-out: Activity
[3] = Growth inhibition of human SNB19 cells assessed as cell growth at 10^-6 M incubated for 48 hrs by sulforhodamine B assay; details: SNB-19, 48 h, read-out: Activity
[4] = system: CCRF-CEM; assay: Growth inhibition of human CCRF-CEM cells assessed as cell growth at 10 uM incubated for 48 hrs by sulforhodamine B assay; details: read-out: Activity
How it was run: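 One-dose screen at 10 µM final. Cells are plated at 5,000–40,000 per well according to doubling time and preincubated 24 h at 37 °C, 5% CO₂. Compound (DMSO stock diluted in medium with 50 µg/ml gentamicin) is then added for 48 h. Growth percent is read by sulforhodamine B staining, absorbance at 515 nm.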

[5] = system: NCI-H460; assay: Growth inhibition of human NCI-H460 cells incubated for 48 hrs by sulforhodamine B assay; details: NCI-H460, 48 h
How it was run: (§2)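 Cells were plated at 5,000–40,000 per well according to doubling time and preincubated 24 h at 37 °C in 5% CO2; time-zero plates were then TCA-fixed. Five concentrations (10-fold or ½-log dilutions, DMSO stock) were incubated 48 h. Cells were TCA-fixed, stained with 0.4% SRB and read at 515 nm. GI50 was taken where [(Ti−Tz)/(C−Tz)]×100 = 50.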

[6] = Growth inhibition of human Caki1 cells assessed as cell growth at 10^-5 M incubated for 48 hrs by sulforhodamine B assay; details: CAKI-1, 48 h, read-out: Activity
How it was run: (§3)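 Cells seeded at 5,000–40,000/well according to doubling time and preincubated 24 h at 37 °C, 5% CO2. Time-zero plates were TCA-fixed. DMSO concentrate was diluted in medium with 50 µg/ml gentamicin to give five concentrations (10-fold or ½ log steps), then exposed 48 h. Cells were TCA-fixed, stained with 0.4% SRB and read at 515 nm. Percent growth was taken against time-zero and control; GI50, TGI and LC50 derived.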

[7] = Growth inhibition of human RPMI8226 cells assessed as cell growth at 10^-7 M incubated for 48 hrs by sulforhodamine B assay; details: RPMI-8226, 48 h, read-out: Activity
[8] = system: CCRF-CEM; assay: Growth inhibition of human CCRF-CEM cells assessed as cell growth at 10^-6 M incubated for 48 hrs by sulforhodamine B assay; details: read-out: Activity
How it was run: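 Leukemia line in the five-dose format: five concentrations from 10-fold or ½-log serial dilutions. Plated at 5,000–40,000 cells per well, preincubated 24 h, then compound added for 48 h at 37 °C, 5% CO₂. Sulforhodamine B absorbance read at 515 nm. Growth is computed against time-zero (Tz) and control (C) readings; GI₅₀ is where [(Ti−Tz)/(C−Tz)]×100 = 50.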

[9] = system: SK-MEL-2; assay: Growth inhibition of human SK-MEL-2 cells assessed as cell growth at 10^-4 M incubated for 48 hrs by sulforhodamine B assay; details: SK-MEL-2, 48 h, read-out: Activity
[10] = Growth inhibition of human BT549 cells assessed as cell growth at 10^-4 M incubated for 48 hrs by sulforhodamine B assay; details: BT-549, 48 h, read-out: Activity; how it was run: as §1
[11] = Growth inhibition of human SF539 cells assessed as cell growth at 10 uM incubated for 48 hrs by sulforhodamine B assay; details: SF-539, 48 h, read-out: Activity
[12] = system: EKVX; assay: Growth inhibition of human EKVX cells assessed as cell growth at 10^-6 M incubated for 48 hrs by sulforhodamine B assay; details: read-out: Activity; how it was run: as §3
[13] = system: NCI-H522; assay: Growth inhibition of human NCI-H522 cells assessed as cell growth at 10^-7 M incubated for 48 hrs by sulforhodamine B assay; details: NCI-H522, 48 h, read-out: Activity
[14] = Growth inhibition of human Caki1 cells assessed as cell growth at 10 uM incubated for 48 hrs by sulforhodamine B assay; details: CAKI-1, 48 h, read-out: Activity
How it was run: (§4)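 Primary screen at one dose (10 µM) across 60 human cancer cell lines. Readout was growth percent relative to untreated control and time-zero.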

[15] = system: SK-MEL-5; assay: Growth inhibition of human SK-MEL-5 cells assessed as cell growth at 10^-6 M incubated for 48 hrs by sulforhodamine B assay; details: SK-MEL-5, 48 h, read-out: Activity
[16] = Growth inhibition of human UO31 cells assessed as cell growth at 10^-7 M incubated for 48 hrs by sulforhodamine B assay; details: UO-31, 48 h, read-out: Activity
[17] = Growth inhibition of human OVCAR3 cells assessed as cell growth at 10^-7 M incubated for 48 hrs by sulforhodamine B assay; details: OVCAR-3, 48 h, read-out: Activity
[18] = Growth inhibition of human UO31 cells assessed as cell growth at 10^-5 M incubated for 48 hrs by sulforhodamine B assay; details: UO-31, 48 h, read-out: Activity
[19] = system: SR; assay: Growth inhibition of human SR cells incubated for 48 hrs by sulforhodamine B assay; how it was run: as §2
[20] = system: SK-MEL-28; assay: Growth inhibition of human SK-MEL-28 cells assessed as cell growth at 10^-5 M incubated for 48 hrs by sulforhodamine B assay; details: SK-MEL-28, 48 h, read-out: Activity
[21] = Growth inhibition of human prostate cancer cells incubated for 48 hrs by sulforhodamine B assay; details: Cancer cell lines; for CC50: read-out: LC50 (the source's name)
[22] = Growth inhibition of human UO31 cells assessed as cell growth at 10 uM incubated for 48 hrs by sulforhodamine B assay; details: UO-31, 48 h, read-out: Activity
[23] = Growth inhibition of human COLO205 cells assessed as cell growth at 10 uM incubated for 48 hrs by sulforhodamine B assay; details: COLO 205, 48 h, read-out: Activity; how it was run: as §4
[24] = system: NCI/ADR-RES; assay: Growth inhibition of human NCI/ADR-RES cells assessed as cell growth at 10^-5 M incubated for 48 hrs by sulforhodamine B assay; details: read-out: Activity
[25] = Growth inhibition of human RXF393 cells assessed as cell growth at 10^-6 M incubated for 48 hrs by sulforhodamine B assay; details: RXF 393, 48 h, read-out: Activity
[26] = read-out: LC50 (the source's name)
[27] = read-out: pLC50 (the source's name) (converted)

c1ccc(-c2nc(Nc3ccc(-c4nc5ccccc5[nH]4)cc3)nc(N3CCOCC3)n2)cc1
growth at 1 µM [1]: 64%
growth at 1 µM [2]: 78%
growth at 1 µM [3]: 92%
growth at 10 µM [4]: -15.7%
GI50 ([5]; read-out: GI50): 822 nM
CC50 [5, 26]: 6670 nM
TGI ([5]; read-out: TGI): 2460 nM
GI50 ([5]; read-out: pGI50 (converted)): 813 nM
CC50 [5, 27]: 6610 nM
TGI ([5]; read-out: pTGI (converted)): 2450 nM
growth at 10 µM [6]: -100%
growth at 0.1 µM [7]: 97%
growth at 1 µM [8]: 32%
growth at 100 µM [9]: -83%
growth at 100 µM [10]: -80%
growth at 10 µM [11]: -76.8%
growth at 1 µM [12]: 81%
growth at 0.1 µM [13]: 101%
growth at 10 µM [14]: -89.4%
growth at 1 µM [15]: 92%
growth at 0.1 µM [16]: 82%
growth at 0.1 µM [17]: 98%
growth at 10 µM [18]: -78%
GI50 ([19]; read-out: GI50): 125 nM
CC50 [19, 26]: > 100000 nM
TGI ([19]; read-out: TGI): 555 nM
GI50 ([19]; read-out: pGI50 (converted)): 126 nM
CC50 [19, 27]: > 100000 nM
TGI ([19]; read-out: pTGI (converted)): 550 nM
growth at 10 µM [20]: -86%
GI50 [21]: 1510 nM
TGI [21]: 3070 nM
CC50 [21]: 6250 nM
growth at 10 µM [22]: -60.6%
growth at 10 µM [23]: -68.8%
growth at 10 µM [24]: -28%
growth at 1 µM [25]: 30%

Fc1ccc(-c2nc(Nc3ccc(-c4nc5ccccc5[nH]4)cc3)nc(N3CCOCC3)n2)cc1
growth at 1 µM [1]: 82%
growth at 1 µM [2]: 71%
growth at 1 µM [3]: 92%
growth at 10 µM [4]: -1.84%
GI50 ([5]; read-out: GI50): 2480 nM
CC50 [5, 26]: > 100000 nM
TGI ([5]; read-out: TGI): 6510 nM
GI50 ([5]; read-out: pGI50 (converted)): 2450 nM
CC50 [5, 27]: > 100000 nM
TGI ([5]; read-out: pTGI (converted)): 6460 nM
growth at 10 µM [6]: -37%
growth at 0.1 µM [7]: 99%
growth at 1 µM [8]: 92%
growth at 100 µM [9]: -50%
growth at 100 µM [10]: -28%
growth at 10 µM [11]: 0.31%
growth at 1 µM [12]: 83%
growth at 0.1 µM [13]: 97%
growth at 10 µM [14]: -56.6%
growth at 1 µM [15]: 97%
growth at 0.1 µM [16]: 89%
growth at 0.1 µM [17]: 100%
growth at 10 µM [18]: -30%
GI50 ([19]; read-out: GI50): 539 nM
CC50 [19, 26]: > 100000 nM
GI50 ([19]; read-out: pGI50 (converted)): 537 nM
CC50 [19, 27]: > 100000 nM
growth at 10 µM [20]: -49%
GI50 [21]: 3460 nM
TGI [21]: 6660 nM
CC50 [21]: > 100000 nM
growth at 10 µM [22]: -43.5%
growth at 10 µM [23]: -43.7%
growth at 10 µM [24]: 10%
growth at 1 µM [25]: 24%

Clc1ccc(-c2nc(Nc3ccc(-c4nc5ccccc5[nH]4)cc3)nc(N3CCOCC3)n2)cc1
growth at 1 µM [1]: 53%
growth at 1 µM [2]: 43%
growth at 1 µM [3]: 17%
growth at 10 µM [4]: -91.5%
GI50 ([5]; read-out: GI50): 222 nM
TGI ([5]; read-out: TGI): 491 nM
GI50 ([5]; read-out: pGI50 (converted)): 224 nM
TGI ([5]; read-out: pTGI (converted)): 490 nM
growth at 10 µM [6]: -99%
growth at 0.1 µM [7]: 99%
growth at 1 µM [8]: -19%
growth at 100 µM [9]: -40%
growth at 100 µM [10]: -13%
growth at 10 µM [11]: -92.7%
growth at 1 µM [12]: 58%
growth at 0.1 µM [13]: 95%
growth at 10 µM [14]: -93.6%
growth at 1 µM [15]: 93%
growth at 0.1 µM [16]: 92%
growth at 0.1 µM [17]: 97%
growth at 10 µM [18]: -86%
GI50 ([19]; read-out: GI50): 31 nM
CC50 [19, 26]: > 100000 nM
GI50 ([19]; read-out: pGI50 (converted)): 30.9 nM
CC50 [19, 27]: > 100000 nM
growth at 10 µM [20]: -81%
GI50 [21]: 410 nM
TGI [21]: 1490 nM
CC50 [21]: 4330 nM
growth at 10 µM [22]: -87.6%
growth at 10 µM [23]: -68.4%
growth at 10 µM [24]: -72%
growth at 1 µM [25]: -56%

c1ccc2[nH]c(-c3ccc(Nc4nc(N5CCCCC5)nc(N5CCOCC5)n4)cc3)nc2c1
growth at 1 µM [1]: 90%
growth at 1 µM [2]: 89%
growth at 1 µM [3]: 99%
growth at 10 µM [4]: 8.74%
GI50 ([5]; read-out: GI50): 2440 nM
CC50 [5, 26]: > 100000 nM
TGI ([5]; read-out: TGI): 6180 nM
GI50 ([5]; read-out: pGI50 (converted)): 2450 nM
CC50 [5, 27]: > 100000 nM
TGI ([5]; read-out: pTGI (converted)): 6170 nM
growth at 10 µM [6]: -55%
growth at 0.1 µM [7]: 95%
growth at 1 µM [8]: 100%
growth at 100 µM [9]: -68%
growth at 100 µM [10]: -50%
growth at 10 µM [11]: 7.95%
growth at 1 µM [12]: 84%
growth at 0.1 µM [13]: 97%
growth at 10 µM [14]: -46.9%
growth at 1 µM [15]: 97%
growth at 0.1 µM [16]: 86%
growth at 0.1 µM [17]: 104%
growth at 10 µM [18]: -35%
GI50 ([19]; read-out: GI50): 731 nM
CC50 [19, 26]: > 100000 nM
TGI ([19]; read-out: TGI): 5730 nM
GI50 ([19]; read-out: pGI50 (converted)): 724 nM
CC50 [19, 27]: > 100000 nM
TGI ([19]; read-out: pTGI (converted)): 5750 nM
growth at 10 µM [20]: -57%
GI50 [21]: 3670 nM
TGI [21]: 9130 nM
CC50 [21]: > 100000 nM
growth at 10 µM [22]: -37.8%
growth at 10 µM [23]: -61.3%
growth at 10 µM [24]: 28%
growth at 1 µM [25]: 46%
